{"data": "Measurements gathered from unrelated publications", "effect on": "cell growth or viability", "note": "Protocols differ between the studies behind these lines."}
{"SMILES": "CC(Oc1ccc(F)cc1Cl)C(=O)NCc1ccc2c(c1)OCO2 (centres unmarked)", "cell line": "CHO", "test": "LDH", "endpoint": "CC50", "result": "> 100 µM"}
{"SMILES": "O=C(Cn1cnc2ccccc21)NN=Cc1ccc(O)cc1O", "cell line": "SH-SY5Y", "test": "MTT", "conditions": "24 h", "endpoint": "IC50", "result": "89.2 µM"}
{"SMILES": "CN1CCN(CC2CCN(c3nccc4[nH]c(-c5cc(F)cc(F)c5)nc34)CC2)CC1", "cell line": "CHO", "endpoint": "CC50", "result": "24 µM"}
{"SMILES": "C#CCN[C@@H]1CCc2ccccc21", "cell line": "SH-SY5Y", "test": "MTT", "conditions": "24 h", "endpoint": "IC50", "result": "> 500 µM"}
{"SMILES": "O=[N+]([O-])c1ccc(-c2nc3cccc(O)c3[nH]2)o1", "cell line": "CHO", "test": "resazurin", "conditions": "72 h", "endpoint": "CC50", "result": "97 µM"}
{"SMILES": "COc1ccc(S(=O)(=O)ON=C2C=C(C)C(=O)C(C)=C2)cc1", "cell line": "SH-SY5Y", "endpoint": "CC50", "result": "0.19 µM"}
{"SMILES": "CN1CCN(c2nccc3nc(-c4ccc(F)c(F)c4)[nH]c23)CC1", "cell line": "CHO", "endpoint": "CC50", "result": "> 50 µM"}
{"SMILES": "CC(Oc1ccc(Cl)cc1Cl)C(=O)NC(c1ccc(F)cc1)C1CCC1 (centres unmarked)", "cell line": "CHO", "test": "LDH", "endpoint": "CC50", "result": "> 100 µM"}
